Test [1] can be described thus: Inhibition of Cryptosporidium hominis DHFR-TS expressed in Escherichia coli.
For test [2], the target named is T1, Bifunctional dihydrofolate reductase-thymidylate synthase (Toxoplasma gondii, UniProt Q07422).
T1 sequence (Q07422 whole entry): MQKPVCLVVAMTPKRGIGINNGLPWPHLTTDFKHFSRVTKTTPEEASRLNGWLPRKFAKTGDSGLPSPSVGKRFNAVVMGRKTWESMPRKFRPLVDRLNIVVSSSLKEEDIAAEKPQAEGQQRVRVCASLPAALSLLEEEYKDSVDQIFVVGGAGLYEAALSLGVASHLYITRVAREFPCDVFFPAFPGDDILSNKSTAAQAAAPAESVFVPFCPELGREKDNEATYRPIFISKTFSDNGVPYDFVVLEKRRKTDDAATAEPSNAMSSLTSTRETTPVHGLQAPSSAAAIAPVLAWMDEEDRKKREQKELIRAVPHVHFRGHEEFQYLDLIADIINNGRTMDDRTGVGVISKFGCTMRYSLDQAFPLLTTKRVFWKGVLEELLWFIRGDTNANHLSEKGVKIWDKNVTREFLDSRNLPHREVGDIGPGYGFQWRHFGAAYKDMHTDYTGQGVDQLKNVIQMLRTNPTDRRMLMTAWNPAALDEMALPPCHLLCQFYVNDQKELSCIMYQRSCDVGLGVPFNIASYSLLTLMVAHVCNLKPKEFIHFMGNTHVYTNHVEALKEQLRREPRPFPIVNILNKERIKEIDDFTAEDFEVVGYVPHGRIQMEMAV
The test can be described thus: Inhibition of Toxoplasma gondii DHFR-TS.

Test [3] concerns Cryptosporidium hominis. The test can be described thus: Ligand efficiency at Cryptosporidium hominis DHFR-TS relative to TMP.
In test [4] the target is T2, Bifunctional dihydrofolate reductase-thymidylate synthase (Toxoplasma gondii) (UniProt Q07422).
T2 sequence (whole entry): T1 sequence (Q07422 whole entry)
The test can be described thus: Ligand efficiency at Toxoplasma gondii DHFR-TS relative to TMP.

In test [5] the test system is Cryptosporidium hominis. Briefly: Ligand efficiency at Cryptosporidium hominis DHFR-TS. An outline of the steps:
(§1)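 Computed from the enzyme IC50 substituted for Kd: ΔG = (1.99 cal K^-1 mol^-1)(300 K)(ln IC50)(0.001 kcal/cal), divided by the number of non-hydrogen atoms.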

For test [6], the target named is T2, Bifunctional dihydrofolate reductase-thymidylate synthase (Toxoplasma gondii). The test can be described thus: Ligand efficiency at Toxoplasma gondii DHFR-TS. Put shortly:
as §1

pIC50: −log10 of the molar value.

Broadly, the pIC50 is −log10 of the IC50, conventionally taken in molar units. Lower therefore signals a large IC50.

For the compound `COc1cc(CC#Cc2cnc(N)nc2N)cc(OC)c1OC`, the pIC50 in test [1] was 4.06; in test [2] it was 4.66. For the same compound, the values for the Activity (in the test with Cryptosporidium hominis [3]; in test [4]) were 0.24 and 0.28, respectively.

As to `COc1cc(/C=C/c2cnc(N)nc2N)cc(OC)c1OC`, the pIC50 in test [1] was less than 3.00.

Take `COc1cc(CC#Cc2c(C)nc(N)nc2N)cc(OC)c1OC`: the figures for the pIC50 in test [1] and in test [2] were 4.99 and 6.06, respectively. The Activity with Cryptosporidium hominis [3] is 0.29; in the test on Cryptosporidium hominis [5], 0.29; in test [6], 0.35; in test [4] it was 0.35.

Consider `COc1cc(C(C)C#Cc2cnc(N)nc2N)cc(OC)c1OC` (stereo unspecified), for which the pIC50 in test [2] is 5.51.

For the compound `COc1cc(C(O)C#Cc2c(C)nc(N)nc2N)cc(OC)c1OC` (stereo unspecified), the pIC50 in test [1] is 3.85; in test [2], 5.04.

On to `COc1cc(C(C)C#Cc2c(C)nc(N)nc2N)cc(OC)c1OC` (stereo unspecified), for which the pIC50 in test [1] was 6.77; in test [2], 6.92.

Turning to `COc1cc([C@@H](C)C#Cc2c(C)nc(N)nc2N)cc(OC)c1OC`, the values for the negative logarithm of the IC50 (pIC50) in test [1] and in test [2] were 7.42 and 8.85, respectively. The Activity with Cryptosporidium hominis [3] was 0.41; with Cryptosporidium hominis [5] it was 0.41; in test [6], 0.49; in test [4] it was 0.49.

With `CN(Cc1cnc2nc(N)nc(N)c2n1)c1ccc(C(=O)N[C@@H](CCC(=O)O)C(=O)O)cc1` [METHOTREXATE], the negative logarithm of the IC50 (pIC50) in test [1] was 7.64. For the same compound, the figures for the Activity (with Cryptosporidium hominis [5]; in test [6]) were 0.32 and 0.33, respectively.

Compound `COc1cc(C(O)C#Cc2cnc(N)nc2N)cc(OC)c1OC` (stereo unspecified) showed a pIC50 in test [1] of 3.71.

In the case of `COc1cc(CCc2cnc(N)nc2N)cc(OC)c1OC`, the negative-log IC50 (pIC50) is less than 3.00 in test [1] and 4.04 in test [2].

With `COc1cc([C@H](C)C#Cc2c(C)nc(N)nc2N)cc(OC)c1OC`, the pIC50 in test [1] is 5.72; in test [2], 7.89.

With `COc1cc(Cc2cnc(N)nc2N)cc(OC)c1OC`, the Activity in the test with Cryptosporidium hominis [5] worked out at 0.32; in test [6], 0.33.

`COc1cc(C(C#Cc2c(C)nc(N)nc2N)OC)cc(OC)c1OC` (stereo unspecified): the negative logarithm of the IC50 (pIC50) in test [1] is 5.30; in test [2] it was 6.26.

In the case of `COc1cc(C(C#Cc2cnc(N)nc2N)OC)cc(OC)c1OC` (stereo unspecified), the pIC50 in test [1] is 3.88; in test [2], 5.01.

Values taken from ChEMBL document CHEMBL1142238, “Highly efficient ligands for dihydrofolate reductase from Cryptosporidium hominis and Toxoplasma gondii inspired by structural analysis” (J Med Chem, 2007).
